According to ChEMBL document CHEMBL3872222, “Synthesis of novel curcuminoids accommodating a central β-enaminone motif and their impact on cell growth and oxidative stress” (Eur J Med Chem, 2016):
≈ marks a conversion by molar mass, not a printed value.

What was measured:
[1] = Antioxidant activity assessed as inhibition of DPPH radical activity at 1 uM measured after 30 mins under dark conditions by spectrophotometric analysis relative to control; assay type: functional
[2] = system: HT-29; test: Effect on oxidative stress in human HT-29 cells assessed as intracellular ROS level at 1 uM after overnight incubation by DCFH-DA staining based fluorescence assay relative to control; assay type: functional
Outline: (§1)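 Cells grown in DMEM+glutamax, 1% NEAA, 1% P/S, 10% FBS; seeded 20000/well, treated at confluency overnight in serum-free medium, DMSO under 0.1% final. Loaded with 20 μM DCFH-DA 30 min at 37 °C, 10% CO2; washed, phenol red-free medium 1 h, then serum-free medium; fluorescence ex 485/em 535 nm. Percent of untreated; two-tailed unequal-variance t-test, n≥6.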

[3] = system: EA.hy 926; test: Effect on oxidative stress in human EAhy926 cells assessed as intracellular ROS level at 10 uM after overnight incubation by DCFH-DA staining based fluorescence assay relative to control; assay type: functional; outline: as §1
[4] = system: EA.hy 926; test: Effect on oxidative stress in human EAhy926 cells assessed as intracellular ROS level at 1 uM after overnight incubation by DCFH-DA staining based fluorescence assay relative to control; assay type: functional; outline: as §1
[5] = Growth inhibition of undifferentiated human Caco2 cells measured after 72 hrs by SRB assay; assay type: functional, cell-based; conditions: Caco-2, 72 h
Outline: (§2)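 20000 cells/well treated after 1 day at 1, 5, 10, 25 μM, serum-free, for 3 days. Fixed with 50% TCA 1 h at 4 °C, stained 30 min with 0.4% sulforhodamine B in 1% acetic acid, rinsed with 1% acetic acid, dye dissolved in 10 mM Tris, absorbance 490 nm; triplicate; IC50 derived.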

[6] = Growth inhibition of differentiated human Caco2 cells assessed as mitochondrial activity measured after 72 hrs by MTT assay; assay type: cell-based; conditions: Caco-2, 72 h
Outline: (§3)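 Seeded 20000 cells/well in DMEM+glutamax, NEAA, P/S, FBS; after 1 day treated 1, 5, 10, 25 μM in serum-free medium (DMSO under 0.1%) for 3 days. MTT (5 mg/ml in PBS) 2 h at 37 °C, 10% CO2 in dark; formazan dissolved in DMSO, absorbance 570 nm; triplicate; IC50 derived.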

[7] = Growth inhibition of human EAhy926 cells measured after 72 hrs by SRB assay; assay type: cell-based; conditions: EA.hy 926, 72 h; outline: as §2
[8] = Solubility of the compound in serum-free DMEM assessed as compound concentration required for crystal formation measured after 1 day by microscopic analysis; assay type: physicochemical; conditions: 24 h
Outline: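 Compound at 0, 0.5, 1, 5, 10, 25 and 50 μM in serum-free DMEM incubated 1 day at 37 °C, 10% CO2, then examined for crystal formation.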

[9] = system: CHO; test: Effect on oxidative stress in CHO cells assessed as intracellular ROS level at 10 uM after overnight incubation by DCFH-DA staining based fluorescence assay relative to control; assay type: functional, Cricetulus griseus; outline: as §1
[10] = Growth inhibition of human HT-29 cells assessed as mitochondrial activity measured after 72 hrs by MTT assay; assay type: functional, cell-based; conditions: HT-29, 72 h; outline: as §3
[11] = system: HT-29; test: Effect on oxidative stress in human HT-29 cells assessed as intracellular ROS level at 10 uM after overnight incubation by DCFH-DA staining based fluorescence assay relative to control; assay type: functional; outline: as §1
[12] = system: Caco-2; test: Effect on oxidative stress in undifferentiated human Caco2 cells assessed as intracellular ROS level at 1 uM after overnight incubation by DCFH-DA staining based fluorescence assay relative to control; assay type: functional; outline: as §1
[13] = system: CHO; test: Effect on oxidative stress in CHO cells assessed as intracellular ROS level at 1 uM after overnight incubation by DCFH-DA staining based fluorescence assay relative to control; assay type: functional, Cricetulus griseus; outline: as §1
[14] = Antioxidant activity assessed as trolox equivalent of ferric ion reducing activity using Fe3+-TPTZ by measuring Fe2+-TPTZ formation after 4 mins by UV-vis spectrophotometry based FRAP assay; assay type: functional
Outline: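 FRAP reagent: 300 mM acetate buffer, 10 mM TPTZ in ethanol and 20 mM FeCl3 (in dilute HCl) combined 10:1:1, TPTZ and iron freshly made. Sample mixed 1:9 with reagent; absorbance 593 nm after 4 min. Expressed as trolox equivalents per μM from slope of linear plot versus analog concentration.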

[15] = Growth inhibition of CHOK1 cells measured after 72 hrs by SRB assay; assay type: functional, cell-based; conditions: Cricetulus griseus, CHO-K1, 72 h; outline: as §2
[16] = Growth inhibition of CHOK1 cells assessed as mitochondrial activity measured after 72 hrs by MTT assay; assay type: functional, cell-based; conditions: Cricetulus griseus, CHO-K1, 72 h; outline: as §3
[17] = system: Caco-2; test: Effect on oxidative stress in undifferentiated human Caco2 cells assessed as intracellular ROS level at 10 uM after overnight incubation by DCFH-DA staining based fluorescence assay relative to control; assay type: functional; outline: as §1
[18] = Growth inhibition of human EAhy926 cells assessed as mitochondrial activity measured after 72 hrs by MTT assay; assay type: cell-based; conditions: EA.hy 926, 72 h; outline: as §3
[19] = Growth inhibition of undifferentiated human Caco2 cells assessed as mitochondrial activity measured after 72 hrs by MTT assay; assay type: functional, cell-based; conditions: Caco-2, 72 h; outline: as §3
[20] = Growth inhibition of human HT-29 cells measured after 72 hrs by SRB assay; assay type: functional, cell-based; conditions: HT-29, 72 h; outline: as §2
[21] = Growth inhibition of differentiated human Caco2 cells measured after 72 hrs by SRB assay; assay type: cell-based; conditions: Caco-2, 72 h; outline: as §2

In the case of O=C(/C=C(/C=C/c1ccc(O)cc1)NC1CCCCC1)/C=C/c1ccc(O)cc1, the inhibition [1] is reported as 0.03%, the Activity [2] is reported as 77% and the Activity [3] is reported as 299%. The Activity [4] was 129%, the IC50 [5] was 6.9 µM and the IC50 [6] was greater than 25 µM. For the same compound, the IC50 [7] was 4.2 µM, the solubility [8] was 5 µM (≈ 1.95 µg/mL) and the Activity [9] was 150%. It also gave an IC50 [10] of 4 µM, an Activity [11] of 80% and an Activity [12] of 97%. For the same compound, the Activity [13] was 111%, the Activity [14] was 0.56 µMequiv/µM and the IC50 [15] was 11.6 µM. The IC50 [16] was 9.2 µM, the Activity [17] was 82% and the IC50 [18] was 3.3 µM. For the same compound, the IC50 [19] was 7.8 µM, the IC50 [20] was 5.9 µM and the IC50 [21] was greater than 25 µM.
Work on COc1cc(/C=C/C(=O)/C=C(/C=C/c2ccc(O)c(OC)c2)NC2CCCCC2)ccc1O yielded an inhibition [1] of 0.13%, an Activity [2] of 80% and an Activity [3] of 191%. The Activity [4] was 91%, the IC50 [5] was 5.1 µM and the IC50 [6] was greater than 25 µM. It also gave an IC50 [7] greater than 25 µM, a solubility [8] of 25 µM (≈ 11.2 µg/mL) and an Activity [9] of 122%. It also gave an IC50 [10] greater than 25 µM, an Activity [11] of 74% and an Activity [12] of 88%. The Activity [13] was 137%, the Activity [14] was 0.83 µMequiv/µM and the IC50 [15] was greater than 25 µM. For the same compound, the IC50 [16] was 24.7 µM, the Activity [17] was 63% and the IC50 [18] was greater than 25 µM. It also gave an IC50 [19] greater than 25 µM, an IC50 [20] greater than 25 µM and an IC50 [21] greater than 25 µM.
Work on C=CCNC(=C\C(=O)/C=C/c1ccc(O)c(OC)c1)/C=C/c1ccc(O)c(OC)c1 yielded an inhibition [1] of 0.1%, an Activity [2] of 99% and an Activity [3] of 267%. The Activity [4] was 124%, the IC50 [5] was greater than 25 µM and the IC50 [6] was greater than 25 µM. It also gave an IC50 [7] greater than 25 µM, a solubility [8] of 25 µM (≈ 10.2 µg/mL) and an Activity [9] of 104%. For the same compound, the IC50 [10] was greater than 25 µM, the Activity [11] was 84% and the Activity [12] was 89%. It also gave an Activity [13] of 115%, an Activity [14] of 1.14 µMequiv/µM and an IC50 [15] greater than 25 µM. It also gave an IC50 [16] of 7.4 µM, an Activity [17] of 76% and an IC50 [18] greater than 25 µM. The IC50 [19] was greater than 25 µM, the IC50 [20] was 24.6 µM and the IC50 [21] was greater than 25 µM.
For COc1cc(/C=C/C(=O)CC(=O)/C=C/c2ccc(OC(C)=O)c(OC)c2)ccc1OC(C)=O, the inhibition [1] was 0%, the Activity [2] was 79% and the Activity [3] was 189%. It also gave an Activity [4] of 114%, an IC50 [5] greater than 25 µM and an IC50 [6] greater than 25 µM. It also gave an IC50 [7] greater than 25 µM, a solubility [8] of 0.5 µM (≈ 0.226 µg/mL) and an Activity [9] of 112%. It also gave an IC50 [10] greater than 25 µM, an Activity [11] of 76% and an Activity [12] of 93%. For the same compound, the Activity [13] was 128%, the Activity [14] was 0.03 µMequiv/µM and the IC50 [15] was greater than 25 µM. For the same compound, the IC50 [16] was greater than 25 µM, the Activity [17] was 90% and the IC50 [18] was greater than 25 µM. It also gave an IC50 [19] greater than 25 µM, an IC50 [20] greater than 25 µM and an IC50 [21] greater than 25 µM.
With CCC(C)NC(=C\C(=O)/C=C/c1ccc(O)cc1)/C=C/c1ccc(O)cc1 (stereo unspecified) the inhibition [1] was 0.03%, the Activity [2] was 76% and the Activity [3] was 414%. It also gave an Activity [4] of 99%, an IC50 [5] of 5.8 µM and an IC50 [6] greater than 25 µM. For the same compound, the IC50 [7] was greater than 25 µM, the solubility [8] was 25 µM (≈ 9.09 µg/mL) and the Activity [9] was 111%. The IC50 [10] was 13 µM, the Activity [11] was 76% and the Activity [12] was 102%. For the same compound, the Activity [13] was 104%, the Activity [14] was 0.18 µMequiv/µM and the IC50 [15] was 15.1 µM. The IC50 [16] was 13.1 µM, the Activity [17] was 102% and the IC50 [18] was 22 µM. The IC50 [19] was 9.4 µM, the IC50 [20] was 15.6 µM and the IC50 [21] was greater than 25 µM.
CC(C)CNC(=C\C(=O)/C=C/c1ccc(O)cc1)/C=C/c1ccc(O)cc1 gave an inhibition [1] of 0.02%, an Activity [2] of 77% and an Activity [3] of 119%. It also gave an Activity [4] of 100%, an IC50 [5] of 18.5 µM and an IC50 [6] greater than 25 µM. For the same compound, the IC50 [7] was greater than 25 µM, the solubility [8] was 25 µM (≈ 9.09 µg/mL) and the Activity [9] was 97%. For the same compound, the IC50 [10] was 20.1 µM, the Activity [11] was 75% and the Activity [12] was 100%. For the same compound, the Activity [13] was 109%, the Activity [14] was 0.19 µMequiv/µM and the IC50 [15] was 23.7 µM. It also gave an IC50 [16] of 17.9 µM, an Activity [17] of 82% and an IC50 [18] greater than 25 µM. The IC50 [19] was 23 µM, the IC50 [20] was 22.5 µM and the IC50 [21] was greater than 25 µM.
